Calls of active or inactive are those of the source. The rule behind the calls is not given here.

Data set [1] deals with Solanum lycopersicum. The experiment in a line: Inhibition of tomato seedling growth at 100 uM. It counts as functional. A digest of the protocol: (§1)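 Tomato seedlings were conditioned 24 h in water, which was then replaced with filter-sterilized (0.2 µm) test solutions at 2, 0.2, 0.1 or 0.01 mM. Phytotoxic symptoms and root growth inhibition were scored at 24, 48 and 72 h. Each assay was run twice on 10 replicate seedlings.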

Data set [2] concerns Solanum lycopersicum. The experiment in a line: Induction of necrotic symptoms in tomato leaves up to 2 mM by tomato seedling bioassay. The format is functional, organism-based. A digest of the protocol: as §1
For data set [3], the system named is Endothelial cell. The experiment in a line: Antiangiogenic activity in bovine endothelial cells assessed as inhibition of cell migration at 50 uM. The settings on record: Bos taurus. It counts as functional, cell-based.
Data set [4] is described as follows: Cytotoxicity against bovine endothelial cells at 12.5 uM. The format is cell-based, Bos taurus. The settings on record: cattle, endothelial cell.
Data set [5] relates to Endothelial cell. The experiment in a line: Antiangiogenic activity in bovine endothelial cells assessed as inhibition of cell migration at 12.5 uM. It counts as functional, cell-based. The settings on record: Bos taurus.
A short description of data set [6]: Cytotoxicity against bovine endothelial cells at 50 uM. The format is cell-based, Bos taurus. The settings on record: cattle, endothelial cell.
The test system of data set [7] is Solanum lycopersicum. Description: Inhibition of tomato seedling growth at 200 uM. It counts as functional, organism-based. A digest of the protocol: as §1
In data set [8] the test system is Solanum lycopersicum. The experiment in a line: Inhibition of tomato seedling growth at 10 uM. The format is functional. Details: scale not given: the % may be the effect or the level left. A digest of the protocol: as §1

Turning to `O=C(O)c1cc(O)c(C2OC(=O)c3c(O)cc(O)cc32)c(O)c1` (stereo not given) [CRYPHONECTRIC ACID], in the data set with Solanum lycopersicum [1], the outcome was Active. In addition, the result in the data set with Solanum lycopersicum [2], with Endothelial cell [3] and in the data set with Endothelial cell [5] was inactive. Also, the Activity entry in data set [4] and in data set [6] was “Non-toxic” in each case.
In the case of `COc1cc(O)c2c(=O)oc(CC(C)O)cc2c1` (stereo not given) [DIAPORTHIN], the Activity worked out at 75% in the data set on Solanum lycopersicum [1] and 50% in the data set with Solanum lycopersicum [8]. The result with Solanum lycopersicum [7] was Active. In addition, the outcome in the data set with Solanum lycopersicum [2] was inactive.
